In the library only some 7.2% were active in any assay of this set; here they are far more common.
hDAT+cocaine: modulates human dopamine transporter uptake under cocaine | Q01959 | LLC-PK1 hDAT cells, [14C]-dopamine uptake with cocaine IC80; actives deviate in either direction | B-score at 10 µM | 110,000 tested, 1.3% active | AID 449768;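 active means Z score or B-score, a plate-position-corrected score, falls beyond the plate's 99.7% confidence bounds, in either direction; inactive means both scores lie inside the 99.7% bounds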;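 further: scored against the spread of the other compound wells on the same plate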
Target sequence (Q01959 whole entry, looked up): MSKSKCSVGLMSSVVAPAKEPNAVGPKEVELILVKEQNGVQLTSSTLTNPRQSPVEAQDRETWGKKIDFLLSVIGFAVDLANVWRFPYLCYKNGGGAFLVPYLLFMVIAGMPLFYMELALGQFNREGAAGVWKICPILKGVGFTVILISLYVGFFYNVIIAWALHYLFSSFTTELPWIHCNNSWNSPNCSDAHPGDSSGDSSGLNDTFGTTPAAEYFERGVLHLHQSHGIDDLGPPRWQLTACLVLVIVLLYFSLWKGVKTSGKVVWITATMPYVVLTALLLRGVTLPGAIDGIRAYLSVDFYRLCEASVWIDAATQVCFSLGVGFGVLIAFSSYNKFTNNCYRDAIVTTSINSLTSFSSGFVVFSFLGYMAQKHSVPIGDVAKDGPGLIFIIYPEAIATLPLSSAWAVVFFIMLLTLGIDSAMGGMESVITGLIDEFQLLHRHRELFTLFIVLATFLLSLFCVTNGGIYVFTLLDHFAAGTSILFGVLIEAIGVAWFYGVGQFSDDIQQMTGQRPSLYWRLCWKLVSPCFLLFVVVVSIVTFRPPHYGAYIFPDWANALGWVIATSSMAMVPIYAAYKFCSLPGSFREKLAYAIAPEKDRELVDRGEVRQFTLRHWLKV
M1 antagonist: M1 muscarinic receptor (rat) antagonism; P08482; CHO-M1 cells, Fluo-4 calcium, ACh EC80 antagonist mode; stronger effect = lower value; B-score at 10 µM; 64,000 tested, 3.4% active;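 active means calcium fluorescence response, raw or row-and-column corrected B-score, differing from the plate sample mean either way at a set confidence level, mostly lower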
D1 allo mod: allosteric modulators of human D1 dopamine receptor | B-score at 10 µM | P21728 | AID 641 | 58,000 tested, 5.9% active | HEK293 D1, CRE-luciferase, dopamine EC30 potentiation; actives deviate in either direction;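 active means luminescence count or its row- and column-corrected plate score outside the 99.7% band of the plate's sample wells, on either side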
HEK293 NFkB inh: lowers PMA/ionomycin-induced NF-kB signal in HEK293 cells | HEK-293 NF-kB luciferase reporter, luminescence | 62,000 tested, 0.21% active | inhibition, % at 3 µM;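 active means inhibition above the mean of all tested compounds plus 3 SD, cut at about 40% in these data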;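 further: 0% = stimulated DMSO wells and 100% = 10 µM reference inhibitor 5653914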
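Timing: 1 h pretreatment, 16 h stimulation, 37 °C; system: HEK-293 cells with stable firefly luciferase reporter driven by four HIV NF-kB elements; doses: 3 µM once, 0.30% DMSO; measured by: luciferase luminescence; control set: DMSO and 10 µM reference inhibitor; repeats: single test; reagent: PMA plus ionomycin mix as NF-kB-activating stimulus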
BAP1 inh: human BAP1 deubiquitinase inhibition; calls only at 20 µM; 72,000 tested, 0.48% active; recombinant BAP1, Ub-AMC hydrolysis fluorescence kinetic; stronger effect = lower value;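 active means activity remaining at or below 50% of control, provided the compound also passes the data quality filters; inactive means the rest, including low values that fail the filters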;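 further: 100% = DMSO wells rate and 0% = substrate alone blank rate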
M1 ag: activates the M1 muscarinic receptor | CHO-M1 cells, Fluo-4 calcium fluorescence, agonist mode; stronger effect = higher value | B-score at 10 µM | 64,000 tested, 3% active | AID 626;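 active means fluorescence rise, raw or as B-score row- and column-corrected plate score, outside the 99.7% band of its plate's samples, either direction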
Starred values were filed as active, the others as inactive.

How did Cc1cccc(NC(=O)Cn2nnc(C(=O)NCc3cccs3)c2N)c1C do in these assays?
hDAT+cocaine: -0.898

Results for Cc1ccccc1NC(=O)c1ccccc1O ?
hDAT+cocaine: -0.297; D1 allo mod: 0.166; HEK293 NFkB inh: -4.0; M1 ag: 0.0187

What do the screens show for `CCn1nc(NS(=O)(=O)c2ccccc2)c2cc3cccc(C)c3nc21`?
hDAT+cocaine: -0.0238; M1 antagonist: 0.627; D1 allo mod: -0.0725; HEK293 NFkB inh: 17.9; BAP1 inh: inactive; M1 ag: -0.206

How did CNC(=O)COc1ccc(-c2nn(C)c(=O)c3ccccc23)cc1 do in these assays?
hDAT+cocaine: -0.249

How did O=C(Nc1nccs1)c1cccc(Br)c1 do in these assays?
BAP1 inh: inactive

Results for Cc1occc1-c1nnc(SCC(=O)NCCc2ccccc2)n1C(C)c1ccccc1 (stereo not given) ?
hDAT+cocaine: 2.71*; M1 antagonist: -0.418; HEK293 NFkB inh: 5.5; BAP1 inh: inactive; M1 ag: -0.0209

Results for O=C1c2c(O)cc(O)cc2O[C@@]12c1c(cc(O)c3c1O[C@H](c1ccc(O)cc1)[C@@H](O)C3)O[C@@H]2c1ccc(O)cc1 ?
hDAT+cocaine: 2.16*

What do the screens show for `CCOC(=O)Cn1nc(-c2ccccc2)nc1-c1ccccc1`?
hDAT+cocaine: 0.13; M1 antagonist: -0.00438; D1 allo mod: -3.52*; HEK293 NFkB inh: 4.6; BAP1 inh: inactive; M1 ag: 1.11

What do the screens show for `Cc1ccc(S(=O)(=O)NCCCCCC(=O)N(C)C)cc1`?
hDAT+cocaine: -0.0146; M1 antagonist: -0.818; D1 allo mod: -4.28*; HEK293 NFkB inh: 11.7; BAP1 inh: inactive; M1 ag: -0.217

What do the screens show for `O=C(Nc1ccc(F)cc1)N1CCN(c2ccc3nnc(-c4ccc(F)cc4)n3n2)CC1`?
hDAT+cocaine: 0.0564

How did CCCn1c(SCC(=O)NCCc2ccc(Cl)cc2Cl)n[nH]c1=O do in these assays?
hDAT+cocaine: 3.37*; M1 antagonist: -0.775; D1 allo mod: 0.169; HEK293 NFkB inh: 8.1; BAP1 inh: inactive; M1 ag: 0.511

What do the screens show for `Cc1cc2nc(-c3cccnc3SCC(=O)NCc3ccco3)[nH]c2cc1C`?
hDAT+cocaine: -1.48; M1 antagonist: 0.00675; D1 allo mod: -3.88*; HEK293 NFkB inh: -9.1; M1 ag: -0.339

What do the screens show for `CCOC(=O)c1c(NC(=O)C(C)(C)C)sc(C(=O)Nc2ccccc2)c1C`?
BAP1 inh: inactive

Results for CN(C)c1nc(OCCOC(=O)COc2ccc(Cl)cc2Cl)nc(N(C)C)n1 ?
hDAT+cocaine: 0.651; M1 antagonist: 0.324; D1 allo mod: -0.188; HEK293 NFkB inh: 8.7; BAP1 inh: inactive; M1 ag: -1.01

How did CCOC(=O)c1ccc2nc(C)c3c(c2c1)OC(C)C3 (stereo not given) do in these assays?
hDAT+cocaine: 0.174; M1 antagonist: 0.15; D1 allo mod: -2.74*; HEK293 NFkB inh: 11.9; M1 ag: -0.152

Results for Cc1ccc(-c2nc(NC(=O)CSc3nnc4scc(-c5ccccc5)n34)ns2)cc1 ?
hDAT+cocaine: 2.55*; M1 antagonist: 0.269; D1 allo mod: -1.96; HEK293 NFkB inh: 15.5; BAP1 inh: inactive; M1 ag: 1.29

What do the screens show for `CCCn1c(=O)c2c(c3ccccc31)OCC(=O)N2`?
hDAT+cocaine: -0.172; M1 antagonist: -0.121; D1 allo mod: 2.16; HEK293 NFkB inh: 2.9; BAP1 inh: inactive; M1 ag: -0.208

What do the screens show for `CCOC(=O)C1=C(C)NC(=O)CC1c1ccccc1I` (stereo not given)?
BAP1 inh: inactive

What do the screens show for `Oc1ccc(-c2nc3ncccn3c2Nc2ccc3c(c2)OCO3)cc1`?
hDAT+cocaine: -0.288; M1 antagonist: 0.373; D1 allo mod: -0.592; HEK293 NFkB inh: 3.2; BAP1 inh: inactive; M1 ag: -0.916

Results for Cc1ccc(C(=O)Nc2ccc(C)cc2Br)cc1 ?
BAP1 inh: inactive

Results for O=[N+]([O-])c1ccc(-n2nc(-c3ccco3)cc2-c2ccccc2)cc1 ?
BAP1 inh: inactive

How did Cc1ccc2nsnc2c1S(=O)(=O)N(Cc1cc2cccc(C)c2[nH]c1=O)CC1CCCO1 (stereo not given) do in these assays?
hDAT+cocaine: -0.573; M1 antagonist: -3.17*; D1 allo mod: -5.08*; HEK293 NFkB inh: 11.3; BAP1 inh: inactive; M1 ag: 13*

Results for Cc1cc(C)cc(C(=O)N2CC(=O)Nc3ccccc32)c1 ?
hDAT+cocaine: -3.29*

How did Cc1oc(-c2cccc(Cl)c2)nc1CN1CCC(C(=O)NCCCN2CCCC2=O)CC1 do in these assays?
hDAT+cocaine: -0.813; M1 antagonist: -0.0423; D1 allo mod: 0.332; HEK293 NFkB inh: 2.4; BAP1 inh: inactive; M1 ag: -0.0102

What do the screens show for `Cc1cccc(-n2ncc3c(NCCc4ccc(S(N)(=O)=O)cc4)ncnc32)c1`?
hDAT+cocaine: 0.646; M1 antagonist: 0.0927; D1 allo mod: -6.95*; HEK293 NFkB inh: 24.3; BAP1 inh: inactive; M1 ag: -1.62

What do the screens show for `COCCCn1c(=N)c(C(=O)NCC2CCCO2)cc2c(=O)n3cccc(C)c3nc21` (stereo not given)?
M1 antagonist: -2.28; D1 allo mod: 0.712; HEK293 NFkB inh: 4.9; BAP1 inh: inactive; M1 ag: -1.05

Results for COc1ccc2[nH]cc(CCNC(C)=O)c2c1 ?
hDAT+cocaine: 0.147; BAP1 inh: inactive

What do the screens show for `COc1ccccc1Nc1n[nH]c(=S)n1-c1ccccc1OC`?
BAP1 inh: inactive

What do the screens show for `Cc1onc(-c2ccccc2Cl)c1C(=O)N1CCc2ccccc21`?
hDAT+cocaine: -0.631; M1 antagonist: -0.0242; D1 allo mod: -2.78*; HEK293 NFkB inh: 8.6; BAP1 inh: inactive; M1 ag: 0.626

What do the screens show for `Cc1cc(NS(=O)(=O)c2ccc(NC(=O)c3ccco3)cc2)no1`?
hDAT+cocaine: 2.71*; M1 antagonist: -0.928; D1 allo mod: 0.295; HEK293 NFkB inh: 14.1; BAP1 inh: inactive; M1 ag: -0.749

Results for CCN(CC)CCCN1C(=O)C(=O)/C(=C(/O)c2ccc3c(c2)OCCO3)C1c1ccc(C)o1 (stereo not given) ?
M1 antagonist: -0.282; D1 allo mod: 2.31*; HEK293 NFkB inh: 23.5; BAP1 inh: active; M1 ag: -1.01

What do the screens show for `CCO[C@H]1OC(C(=O)NCc2nc3ccccc3[nH]2)=C[C@@H](c2ccc3c(c2)OCO3)[C@@H]1CCCO`?
hDAT+cocaine: 2.67*

Results for CCN(CC)c1ccc(C(=O)Nc2nc3ccc4nc(C)sc4c3s2)cc1 ?
BAP1 inh: inactive

Results for CCOc1ccccc1Oc1ccc(C(F)(F)F)cn1 ?
hDAT+cocaine: -0.0214; M1 antagonist: 0.733; D1 allo mod: -4*; HEK293 NFkB inh: 8.7; BAP1 inh: inactive; M1 ag: 0.562

How did CC(=O)OCCN1C(=O)c2cccc([N+](=O)[O-])c2C1=O do in these assays?
BAP1 inh: inactive

What do the screens show for `c1ccc(-c2nc(NCCCn3ccnc3)c3oc4ccccc4c3n2)cc1`?
hDAT+cocaine: 3.52*

Compound activity from PubChem BioAssay.
